Compounds with a hit are over-represented: about 1.3% of the library has one in this group of screens.
Hsp70 activator = switches on Hsp70 transcription; activation, % at 10 µM; HeLa Hsp70 promoter luciferase reporter, luminescence; scaled: vehicle 0, proteasome-inhibitor control 100%; actives 0.04% (n = 200,000);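 active = activation above the mean across all tested compounds plus 3 SD, cutoff set per campaign, cut at about 5.5% in these data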;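 note: 100% = MG132 at 30 µM as the positive control and 0% = DMSO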
S1P4 antagonist = human S1P4 receptor antagonism; inhibition, % at 4.98 µM; S1P4-expressing cells, antagonist mode, reporter read-out; O95977; actives 0.26% (n = 220,000); in the data active = inhibition above about 29%;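 note: 0% = wells stimulated with agonist and 100% = vehicle wells without agonist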
S1P3 antag = blocks the human S1P3 receptor | Q99500 | CHO S1P3 NFAT-BLA reporter, FRET fluorescence, antagonist mode | inhibition, % at 4.98 µM | actives 0.27% (n = 170,000) | AID 485;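 active = inhibition above the plate cutoff, the mean inhibition of test wells on that plate plus 3 SD, cut at about 28% in these data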;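 note: cells challenged with S1P at its EC80 of 0.8 µM; blue over green emission ratio from cleaved BLA substrate after 4 h stimulation; 0% = S1P-stimulated wells and 100% = unstimulated DMSO-only wells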
S1P4 ag = human S1P4 receptor agonism | S1P4-expressing cell line, agonist reporter assay | activation, % at 4.98 µM | actives 0.35% (n = 220,000) | O95977 | AID 1509; in the data active = activation above about 11%;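 note: 0% = DMSO vehicle and 100% = reference agonist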
Mdm2 ligase inh = blocks human Mdm2 ubiquitin ligase activity. cell-based MDM2 ubiquitination luciferase reporter, 2 h; 0 = plate control, 100 = twice control, blank-subtracted. Q00987. signal enhancement, % at 5 µM. actives 0.11% (n = 210,000);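 active = signal enhancement of 30% or more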;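 note: luminescence tracks abundance of the self-degrading MDM2-luciferase fusion protein; higher signal means inhibition of MDM2 E3 ligase activity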
Target sequence (Q00987 whole entry, looked up, the tested form may be a part): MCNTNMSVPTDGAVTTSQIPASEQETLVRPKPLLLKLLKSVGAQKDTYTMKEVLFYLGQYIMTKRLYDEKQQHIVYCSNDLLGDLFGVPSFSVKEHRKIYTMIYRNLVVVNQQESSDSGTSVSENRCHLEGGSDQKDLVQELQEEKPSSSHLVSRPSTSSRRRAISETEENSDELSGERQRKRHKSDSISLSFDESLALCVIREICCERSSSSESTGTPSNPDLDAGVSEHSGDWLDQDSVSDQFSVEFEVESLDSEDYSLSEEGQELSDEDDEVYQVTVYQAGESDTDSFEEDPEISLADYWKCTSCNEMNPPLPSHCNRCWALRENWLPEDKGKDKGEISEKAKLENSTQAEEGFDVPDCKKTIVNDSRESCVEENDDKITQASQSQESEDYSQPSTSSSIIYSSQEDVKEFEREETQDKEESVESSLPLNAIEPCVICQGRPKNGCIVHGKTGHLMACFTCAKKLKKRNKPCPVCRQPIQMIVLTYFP
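Assay system: stable mammalian line carrying autodegrading MDM2–luciferase fusion reporter; amount: 2000 cells seeded into each well; buffer or medium: DMEM; benchmarks: plate control and blank wells; signal: luciferase luminescence; timing: 2 h compound exposure at 37 °C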
Dynein transport = blocks dynein driven cargo transport along microtubules | 3617.4 mouse cells, GR-EGFP nuclear translocation imaging; test concentration mostly 20 µM; stimulated with dexamethasone, 1 µM; stronger effect = lower value | AID 1381 | actives 0.47% (n = 220,000) | z-score, hits read low;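 active = plate z-score of nuclear minus cytoplasmic receptor signal below a set negative limit, without overly bright fluorescence or cell loss, cut at about -3.5 in these data, passing the limit was not always enough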;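 note: z-score of nuclear minus cytoplasmic ring GR-EGFP intensity difference per well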
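Buffer or medium: tetracycline-free induction medium containing charcoal-stripped FBS / Reagent: dexamethasone agonist, 1.0 µM final, for 30 min / Technique: automated 10x imaging of fixed Hoechst-stained cells / Times: induction 48 h, compound 1 h, agonist 30 min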
S1P4 ag conf = human S1P4 agonism, confirmation; shares compounds with S1P4 ag; S1P4 agonist cell-based reporter assay; activation, % at 4.98 µM; actives 7% (n = 740); AID 1523; in the data active = activation above about 12%;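 note: 0% = vehicle and 100% = full reference agonist response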
S1P1 agonist = activates human S1P1, counter-screen for S1P4 agonists. actives 4% (n = 740). AID 1563. activation, % at 4.98 µM. shares compounds with S1P4 ag. S1P1 agonist cell-based assay, activation; in the data active = activation above about 21%;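 note: 0% = vehicle wells and 100% = reference agonist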
* hit, by the source's call; / = no result shown; ! = a repeat was not active.

SMILES | Hsp70 activator | S1P4 antagonist | S1P3 antag | S1P4 ag | Mdm2 ligase inh | Dynein transport | S1P4 ag conf | S1P1 agonist
O=S(=O)(CC(O)CS(=O)(=O)c1ccc(Cl)cc1)c1ccccc1 (stereo not given) | / | 1 | 5 | 3 | -17 | -0.92 | / | /
O=[N+]([O-])c1ccc(OCCO)c(P(=O)(c2ccccc2)c2ccccc2)c1 | / | -2 | 11 | 155* | -91 | -0.38 | -2 | -3
O=C(Nc1ccccc1C(=O)NC(Cc1c[nH]c2ccccc12)C(=O)O)c1ccccc1 (stereo not given) | / | 0 | 1 | 11* | -1 | 2.1 | -1 | -1
CCCC(c1nnnn1Cc1ccco1)N1CCN(c2ccccc2)CC1 (stereo not given) | 0 | -2 | 3 | 0 | -2 | 0.14 | / | /
O=C(CCSc1nnc(-c2ccccc2)o1)N1CCOCC1 | 0 | -2 | -10 | 28* | -4 | 0.69 | -2 | 1
C/C(CC(=O)Nc1ccc(OCc2ccccc2)cc1)=N\NC(=O)C(=O)Nc1cccc(C)c1 | 0 | 6 | -17 | 19* | 14 | 1.4 | -2 | -5
O=C(/C=C/c1ccccc1)N1CCN(c2ccc([N+](=O)[O-])c(N3CCOCC3)c2)CC1 | 0 | -19 | / | -2 | 7 | 2.8 | / | /
O=c1n(-c2ccc(Br)cc2)cnn1-c1ncccc1[N+](=O)[O-] | 1 | -12 | -13 | 1 | -17 | 0.12 | / | /
CCn1cc(CNC(=O)/C=C/c2cnn(C)c2)c(C)n1 | 0 | -14 | -29 | 36* | -10 | 0.54 | -3 | 1
CNS(=O)(=O)c1ccc(NC(=O)c2ccccn2)cc1 | 0 | 9 | -7 | 70* | -22 | -0.6 | -1 | -3
CC(=O)Nc1ccc(NC(=O)CSc2ccccn2)cc1 | 0 | -5 | -2 | 0 | -2 | -0.6 | / | /
O=C(N/N=C/c1cn(-c2cccs2)nc1-c1ccccc1)c1ccccc1Br | 0 | 1 | 9 | 11* | -22 | -0.28 | -2 | 1
COC(=O)c1ccc(NC(=O)c2ccccc2)o1 | 1 | -7 | / | 25* | -8 | -0.53 | -2 | -5
CCOc1ccc(-c2nnn(CC(=O)NCc3ccccc3)n2)cc1 | 0 | -8 | -16 | 19* | -9 | -0.1 | -2 | -6
Oc1c(C=NCc2ccc(F)cc2)[nH]c2ccc(Br)c(Cl)c12 | 0 | -18 | / | 0 | -3 | -3.1 | / | /
O=C(N/N=C/c1cccc(C(F)(F)F)c1)c1cc2c(s1)-c1ccccc1CC2 | 0 | -16 | / | 45* | 1 | -0.091 | -1 | 1
O=c1cc(CSc2nnc(Nc3ccccc3F)s2)nc2sccn12 | 0 | 0 | 3 | 55* | -1 | -1.5 | -2 | -1
OCC(O)C1OC(Nc2ccc(Cl)cc2)C(O)C1O (stereo not given) | / | 23 | 0 | 71* | -12 | -0.48 | -1 | 11
CCn1c(C)c(C(C)=O)c(N2CCCC2)nc1=S | 0 | -4 | 9 | 17* | -7 | 0.0065 | -2 | -2
Cc1ccc(CNS(=O)(=O)c2ccc3c(c2)n(C)c(=O)c(=O)n3C)cc1 | 0 | -7 | 2 | 0 | -12 | -0.1 | / | /
Cc1ccc(-c2nnc(SCCC(=O)N3CCOCC3)o2)cc1 | 0 | -24 | -15 | 2 | -12 | -0.55 | / | /
CC(C)OC(=O)c1cccc(C(=O)Nc2cccc(NC(=O)c3cccc(C(=O)OC(C)C)n3)n2)n1 | 0 | -15 | 10 | 1 | -26 | 0.32 | / | /
O=C(Nc1ccc2c(c1)OCO2)N1CCCC1 | 0 | -2 | 3 | 46* | 1 | -0.29 | -2 | 3
O=S(=O)(Nc1nc2ccccc2nc1NCC1CCCO1)c1cccc(Cl)c1 (stereo not given) | / | 2 | -6 | 1 | -6 | -0.25 | / | /
O=C(OC1CCOC1=O)c1ccc(NS(=O)(=O)c2cccs2)cc1 (stereo not given) | 0 | 3 | -19 | -1 | -18 | 0.71 | / | /
SMILES | Hsp70 activator | S1P4 antagonist | S1P3 antag | S1P4 ag | Mdm2 ligase inh | Dynein transport | S1P4 ag conf | S1P1 agonist
COC(=O)CCSc1cc(NCCOC(C)=O)c([N+](=O)[O-])c2nonc12 | 0 | -14 | 1 | 0 | 2 | -0.43 | / | /
CN(Cc1ccccc1)C(=O)CCC(=O)N(C)Cc1ccccc1 | 1 | -9 | -28 | 0 | 5 | -0.44 | / | /
CCOCCCn1c(=NC(=O)c2cccs2)c(C#N)cc2c(=O)n3ccccc3nc21 | / | -30 | -28 | 15* | -26 | -0.13 | 4 | 30*
CSC1=NC(=O)/C(=C/c2ccc(SC)cc2)S1 | 0 | -12 | -22 | 0 | -17 | 0.18 | / | /
O=C(/C=C/c1ccccc1)N1CCN(C(=O)c2ccco2)CC1 | 0 | -13 | / | -4 | 2 | 0.32 | / | /
COC(=O)c1ccc(NC(C)=O)o1 | 0 | -10 | / | 1 | -14 | 0.059 | / | /
COc1ccc(/C(C)=N/NC(=O)CNC(=O)c2cccs2)cc1OC | 0 | 4 | -26 | 30* | -9 | 0.24 | -2 | 4
CCC1CN(C(=O)Nc2ccc(C)cc2)c2cc(C)ccc2O1 (stereo not given) | 0 | -14 | 8 | 1 | -5 | -0.89 | / | /
CC1(C)OC(=O)C(=CNCC(O)c2ccccc2)C(=O)O1 (stereo not given) | 0 | 0 | -4 | 0 | -2 | -0.13 | / | /
Cc1c(Nc2c3ccccc3nc3ccccc23)c(=O)n(-c2ccccc2)n1C | / | -3 | -11 | 11* | -12 | -0.88 | -1 | 2
S=C(c1cn(CCOc2cccc3ccccc23)c2ccccc12)N1CCCC1 | 0 | -6 | 4 | 29* | -3 | 2.2 | -2 | -1
CC(C)NC(=O)Cn1cc(C(=O)C2CC2)c2ccccc21 | 0 | 6 | 2 | 0 | -8 | -0.57 | / | /
Cc1cc(NC(=O)CSc2nc(N)c(NC(=O)c3ccccc3)c(=O)[nH]2)no1 | 0 | 7 | -29 | 0 | 3 | 2.1 | / | /
CC(C)C[C@H](NC(=O)c1nc[nH]c1C(=O)NCc1ccccc1)C(=O)OC(C)(C)C | 0 | 11 | -26 | 1 | / | -0.56 | / | /
COc1ccccc1C(=O)OCC(=O)Nc1cc(S(=O)(=O)N2CCOCC2)ccc1N1CCCC1 | 0 | -2 | -4 | 3 | 3 | 1.2 | / | /
Cc1ccc([N+](=O)[O-])cc1N | 0 | -7 | -10 | 0 | -5 | -0.27 | / | /
CCCCNC(=O)C1CC(c2c(Cl)cccc2Cl)=NO1 (stereo not given) | 0 | -19 | / | 13* | -13 | -0.56 | -2 | -1
COc1ccc(/C=C2\NC(=O)C(C=NCc3ccccc3)=C2O)cc1 | 0 | -20 | 14 | 0 | -3 | -1.1 | / | /
Cc1cc(Nc2cc(F)ccc2C)n2nc(C)nc2n1 | 0 | 0 | -44 | 14* | / | 1.9 | -2 | -8
Cc1cc(NC(=O)C2C3C(=O)N(Cc4ccc(Cl)cc4)C(C(=O)NC4CCCCC4)C34C=CC2(C)O4)no1 (stereo not given) | 0 | -18 | / | 1 | 4 | 0.21 | / | /

Screening results from PubChem BioAssay.
